Among the data in ChEMBL document CHEMBL3352331, “Anti-respiratory syncytial virus prenylated dihydroquinolone derivatives from the gorgonian-derived fungus Aspergillus sp. XS-20090B15” (J Nat Prod, 2014) are IC50, CC50 and selectivity ratio values, retold here.

Data set [1] concerns Respiratory syncytial virus. The data set can be described thus: Antiviral activity against Respiratory syncytial virus infected in human Hep2 cells assessed as inhibition of virus-induced cytopathic effect after 72 hrs by XTT assay. Type of data set: functional, organism-based. The note with it: HEp-2, 72 h. The essentials:
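RSV-induced cytopathic effect inhibition in Hep-2 (human laryngeal carcinoma) cells, run by an established CPE-inhibition procedure. Ribavirin served as the positive control. Values are the mean of three replicate determinations.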

Data set [2] is described as follows: Cytotoxicity against human Hep2 cells after 48 hrs. Type of data set: cell-based, HEp-2. The settings on record: read-out: TC50.
Data set [3] in a line: Therapeutic index, ratio of TC50 for human Hep2 cells to IC50 for Respiratory syncytial virus. Type of data set: cell-based, HEp-2. The settings on record: read-out: TI.

Some results are limits rather than exact numbers.

For orientation: IC50 means the concentration at which inhibition is half-maximal. As to `CN[C@H](C(=O)O[C@@H]1CC[C@@](C)(/C=C/c2ccc3c(c2O)[C@@](O)(c2ccccc2)[C@H](OC)C(=O)N3)C[C@@H]1C)C(C)C`, in data set [1], the IC50 was over 50 µM.

Consider `CN[C@H](C(=O)O[C@@H]1CC[C@@](C)(/C=C/c2ccc3c(c2O)[C@@](O)(c2ccccc2)[C@H](OC)C(=O)N3)C[C@H]1C)C(C)C`, for which, in data set [1], the IC50 turned out to be 0.042 µM. Further, the CC50 at 48 h in data set [2] was 22 µM. Also, in data set [3], the selectivity ratio was found to be 520.

`CO[C@@H]1C(=O)Nc2ccc(/C=C/[C@]3(C)CCC(=O)[C@H](C)C3)c(O)c2[C@@]1(O)c1ccccc1`: the IC50 in data set [1] was 6.6 µM. In addition, the CC50 at 48 h in data set [2] was found to be 27 µM. The selectivity ratio in data set [3] came to 4.

For `CO[C@@H]1C(=O)Nc2ccc(/C=C/[C@]3(C)CCC(=O)[C@@H](C)C3)c(O)c2[C@@]1(O)c1ccccc1` [AFLAQUINOLONE A], the IC50 in data set [1] is over 50 µM.

On to `NC(=O)c1ncn([C@@H]2O[C@H](CO)[C@@H](O)[C@H]2O)n1` [RIBAVIRIN], for which the half-inhibitory concentration (IC50) in data set [1] turned out to be 20 µM. Further, the CC50 at 48 h in data set [2] was over 3000 µM. In addition, the selectivity ratio in data set [3] is over 150.
